Results taken from publication PMC5590686 (Drug Design, Development and Therapy, 2017).

Legend:
P-gp = experiment: Rho 123 efflux/accumulation by flow cytometry; type: cell-based, rat; conditions: puerarin 50, peoniflorin 20, menthol 25 μg/mL
[1] = test system: TJ proteins ZO-1, claudin-1, F-actin; experiment: Immunofluorescence of TJ proteins in RNECs; type: cell-based, rat; conditions: 3 h; puerarin 50, peoniflorin 20, menthol 25 μg/mL
Outline: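 Monolayers grown on PET Transwell membranes (5×10^5 cells/cm2) were exposed to compound media for 3 h at 37°C. They were fixed in cold 4% paraformaldehyde for 30 min and blocked 1 h in goat serum. Anti-ZO-1 or anti-claudin-1 (1:100) was applied overnight at 4°C, then TRITC/FITC secondaries; F-actin was stained with phalloidin (1:150, 30 min, RT), with DAPI counterstain. Fluorescence/confocal imaging used identical settings; AOD = IntDen/Area, expressed as percentage.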

Calu-3 cells = conditions: Calu-3 monolayer, cited from earlier work
[2] = Bidirectional transport of puerarin across RNEC monolayers; type: in vitro ADME; conditions: Sprague Dawley, rat
Outline: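 RNECs from a male Sprague Dawley rat nasal epithelium, passage 2–3, were seeded at 5×10^5 cells/cm2 on collagen-coated 0.4-μm PET Transwell membranes and grown 3 days at air interface until TEER >500 Ω·cm2. Monolayers were HBSS-washed and equilibrated 30 min at 37°C. Drug was dosed apical or basolateral with shaking at 37°C, receiver sampled 30–180 min, and quantified by C18 HPLC-UV at 250 nm. Papp = regression dQ/dt over donor C and area; ER calculated from both directions.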

[3] = rats, cited from earlier work

Compound	effect on P-gp function (Rho 123 retention) (P-gp)	immunostaining / AOD of ZO-1, claudin-1 and F-actin versus control [1]	effect of coadministration on Papp of puerarin (Calu-3 cells)	Papp A→B at 180 min [2] [×10⁻⁶ cm/s]	Papp B→A at 180 min [2] [×10⁻⁶ cm/s]	Papp at 180 min [2] [×10⁻⁶ cm/s]	efflux ratio at 180 min [2]	Papp of puerarin bidirectional transport (Calu-3 cells; both directions) [×10⁻⁶ cm/s]	efflux ratio (ER) (Calu-3 cells)	ability of puerarin to target the brain via intranasal administration ([3]; intranasal versus injection and oral)	bioavailability of puerarin following intranasal administration ([3]; intranasal versus oral, plasma and brain by HPLC)
CC1CCC(C(C)C)C(O)C1 (centres unmarked) [menthol]	inhibited the function of P-gp	weaker than that of the control group	significantly (P<0.05) improved	–	–	–	–	–	–	–	–
C[C@@]12C[C@@]3(O)O[C@@H](O1)[C@]1(COC(=O)c4ccccc4)[C@H]3C[C@@]12O[C@@H]1O[C@H](CO)[C@@H](O)[C@H](O)[C@H]1O [peoniflorin]	inhibited the function of P-gp	–	remained unaltered	–	–	–	–	–	–	–	–
O=c1c(-c2ccc(O)cc2)coc2c([C@@H]3O[C@H](CO)[C@@H](O)[C@H](O)[C@H]3O)c(O)ccc12 [puerarin, Puerarin]	inhibited the function of P-gp	–	–	1.27 to 1.31	1.35 to 1.41	< 1.5	< 2	< 1.5	< 1.5	higher than that with injection and oral administration	significantly higher than that of oral administration
